Columns and labels:
[1] = biological target: T1, Cytosolic phospholipase A2 (Homo sapiens) (UniProt P47712); assay: Inhibition of human group 4A cPLA2 using PAPC/[14C]-labeled PAPC as substrate at 0.091 mole fraction after 30 mins by mixed micelle-based assay relative to control
T1 sequence (whole entry): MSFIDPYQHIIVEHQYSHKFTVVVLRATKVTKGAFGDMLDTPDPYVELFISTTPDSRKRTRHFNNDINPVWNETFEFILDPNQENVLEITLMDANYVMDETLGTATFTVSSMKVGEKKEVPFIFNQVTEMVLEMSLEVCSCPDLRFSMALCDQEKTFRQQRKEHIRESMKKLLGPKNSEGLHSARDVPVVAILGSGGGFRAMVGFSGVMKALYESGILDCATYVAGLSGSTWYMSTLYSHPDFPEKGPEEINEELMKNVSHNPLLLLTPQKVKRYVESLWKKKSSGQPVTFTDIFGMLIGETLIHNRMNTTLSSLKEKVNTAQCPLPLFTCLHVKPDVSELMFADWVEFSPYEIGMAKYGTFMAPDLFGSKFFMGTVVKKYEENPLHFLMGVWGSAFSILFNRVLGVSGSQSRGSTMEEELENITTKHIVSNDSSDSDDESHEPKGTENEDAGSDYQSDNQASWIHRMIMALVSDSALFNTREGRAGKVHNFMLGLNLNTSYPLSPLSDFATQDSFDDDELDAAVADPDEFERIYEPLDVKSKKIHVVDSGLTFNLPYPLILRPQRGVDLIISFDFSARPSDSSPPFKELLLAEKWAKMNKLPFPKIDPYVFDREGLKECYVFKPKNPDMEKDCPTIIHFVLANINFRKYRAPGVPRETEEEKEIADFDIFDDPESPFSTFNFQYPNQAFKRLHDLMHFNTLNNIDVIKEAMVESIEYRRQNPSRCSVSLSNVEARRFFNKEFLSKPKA
Method in brief: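 Screened at 0.091 mole fraction inhibitor against human GIVA cPLA2. Micelles: 400 μM Triton X-100, 97 μM PAPC, 1.8 μM 14C-PAPC, 3 μM PIP2 in 100 mM HEPES pH 7.5 with 90 μM CaCl2, 2 mM DTT and 0.1 mg/ml BSA. Average percent inhibition is reported; 25% or less is designated N.D.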

[2] = biological target: T1, Cytosolic phospholipase A2 (Homo sapiens); assay: Inhibition of human group 4A cPLA2 using PAPC/[14C]-labeled PAPC as substrate after 30 mins by mixed micelle-based assay
Method in brief: (§1)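 Human GIVA cPLA2 in mixed micelles: 400 μM Triton X-100, 97 μM PAPC, 1.8 μM 14C-labeled PAPC and 3 μM PIP2. Buffer was 100 mM HEPES pH 7.5 with 90 μM CaCl2, 2 mM DTT and 0.1 mg/ml BSA. XI(50) is the inhibitor mole fraction in the total substrate interface giving 50% inhibition. It was measured only for compounds exceeding 85% inhibition at the 0.091 screen.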

[3] = biological target: T2, 85/88 kDa calcium-independent phospholipase A2 (Homo sapiens) (UniProt O60733); assay: Inhibition of human group 6A iPLA2 using PAPC/[14C]-labeled PAPC as substrate at 0.091 mole fraction after 30 mins by mixed micelle-based assay relative to control
T2 sequence (whole entry): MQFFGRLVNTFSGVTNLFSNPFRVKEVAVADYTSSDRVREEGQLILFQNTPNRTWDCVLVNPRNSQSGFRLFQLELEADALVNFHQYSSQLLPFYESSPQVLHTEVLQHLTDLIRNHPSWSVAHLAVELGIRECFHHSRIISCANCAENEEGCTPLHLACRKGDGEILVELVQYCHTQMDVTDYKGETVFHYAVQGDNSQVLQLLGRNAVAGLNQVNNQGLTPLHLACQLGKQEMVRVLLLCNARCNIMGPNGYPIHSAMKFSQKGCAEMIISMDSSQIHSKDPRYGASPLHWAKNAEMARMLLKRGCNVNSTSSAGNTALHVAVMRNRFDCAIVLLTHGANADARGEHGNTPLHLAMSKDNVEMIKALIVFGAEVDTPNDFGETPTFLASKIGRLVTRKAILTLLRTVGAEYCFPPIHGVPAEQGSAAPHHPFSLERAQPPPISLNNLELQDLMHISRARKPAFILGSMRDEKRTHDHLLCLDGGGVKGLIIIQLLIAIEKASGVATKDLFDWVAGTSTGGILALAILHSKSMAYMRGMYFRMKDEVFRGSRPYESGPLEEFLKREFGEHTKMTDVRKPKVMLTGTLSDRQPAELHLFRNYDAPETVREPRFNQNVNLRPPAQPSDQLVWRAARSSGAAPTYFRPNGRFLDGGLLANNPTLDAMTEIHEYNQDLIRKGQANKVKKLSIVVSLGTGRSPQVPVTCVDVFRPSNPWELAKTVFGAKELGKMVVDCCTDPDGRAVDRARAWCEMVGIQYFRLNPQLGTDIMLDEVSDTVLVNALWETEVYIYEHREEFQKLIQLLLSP
Method in brief: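 Human GVIA iPLA2 was single-point screened at 0.091 inhibitor mole fraction. Micelles: 400 μM Triton X-100, 98.3 μM PAPC, 1.7 μM 14C-PAPC in 100 mM HEPES pH 7.5, 2 mM ATP, 4 mM DTT. Average percent inhibition is given; 25% or less is treated as no inhibition (N.D.).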

Homo sapiens = organism: Homo sapiens; assay: Inhibition of human group 5 sPLA2 using PAPC/[14C]-labeled PAPC as substrate at 0.091 mole fraction after 30 mins by mixed micelle-based assay relative to control
Method in brief: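 Human GV sPLA2 was tested at 0.091 mole fraction inhibitor in mixed micelles of 400 μM Triton X-100, 98.3 μM PAPC and 1.7 μM 14C-labeled PAPC. Average percent inhibition is reported; 25% or less is designated N.D.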

[4] = biological target: T2, 85/88 kDa calcium-independent phospholipase A2 (Homo sapiens); assay: Inhibition of human group 6A iPLA2 using PAPC/[14C]-labeled PAPC as substrate after 30 mins by mixed micelle-based assay
Method in brief: (§2)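 For human GVIA iPLA2, micelles held 400 μM Triton X-100, 98.3 μM PAPC and 1.7 μM 14C-PAPC. Buffer was 100 mM HEPES pH 7.5 with 2 mM ATP and 4 mM DTT. XI(50) is the inhibitor mole fraction in the total substrate interface causing 50% inhibition. It was determined for compounds exceeding 85% inhibition at 0.091 mole fraction.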

[5] = biological target: T1, Cytosolic phospholipase A2 (Homo sapiens); assay: Inhibition of human group 4A cPLA2 using PAPC as substrate preincubated for 5 mins with substrate followed by enzyme addition for 30 mins by mixed micelle-based assay; method in brief: as §1
[6] = biological target: T2, 85/88 kDa calcium-independent phospholipase A2 (Homo sapiens); assay: Inhibition of human group 6A iPLA2 using PAPC as substrate preincubated for 5 mins with substrate followed by enzyme addition for 30 mins by mixed micelle-based assay; method in brief: as §2
[7] = biological target: T1, Cytosolic phospholipase A2 (Homo sapiens); assay: Inhibition of human group 4A cPLA2 using [14C]-labeled PAPC as substrate after 30 mins by mixed micelle assay based liquid scintillation counting; method in brief: as §1

Question: What does the source list for `CCCCCCOc1ccc(OCCCC(=O)C(=O)NCCCCC(=O)O)cc1`?
Answer: inhibition [1]: 88%; XI50 (mole fraction) [2]: 0.013; inhibition [3]: 82.5%; inhibition (Homo sapiens): < 25%

Question: How did the inhibition [1] turn out when `CCCCCCOc1ccc(CCCCC(=O)C(=O)NCCCC(=O)O)cc1` was run?
Answer: > 85%

Question: What about the XI50 (mole fraction) [2] of the same compound?
Answer: 0.016

Question: And the inhibition [3]?
Answer: < 25%

Question: And the inhibition (Homo sapiens)?
Answer: < 25%

Question: With `CCCCCCCCc1ccc(OCCCC(=O)C(=O)NCCCC(=O)OCC)cc1` as the compound, how does the inhibition [1] read?
Answer: 49.3%

Question: What about the inhibition [3] of the same compound?
Answer: 94.7%

Question: And the XI50 (mole fraction) [4]?
Answer: 0.014

Question: What about the inhibition (Homo sapiens) of the same compound?
Answer: 40.6%

Question: `CCCCCCCCCCCCCCC(=O)C(=O)NCCCC(=O)OCC` was tested. Which XI50 (mole fraction) [5] did it give?
Answer: 0.022

Question: And the XI50 (mole fraction) [6]?
Answer: 0.027

Question: With `CCCCCCCCc1ccc(OCCCC(=O)C(=O)NCCCC(=O)O)cc1` as the compound, how does the inhibition [1] read?
Answer: > 85%

Question: And the XI50 (mole fraction) [2]?
Answer: 0.023

Question: What about the inhibition [3] of the same compound?
Answer: < 25%

Question: What about the inhibition (Homo sapiens) of the same compound?
Answer: < 25%

Question: How did the inhibition [1] turn out when `Cc1ccc(S(=O)(=O)NCCCCCCCCCCC(=O)C(=O)NCCCC(=O)O)cc1` was run?
Answer: < 25%

Question: What about the inhibition [3] of the same compound?
Answer: < 25%

Question: And the inhibition (Homo sapiens)?
Answer: < 25%

Question: Which inhibition [3] does the source give for `CCCCCCCCCCCCCCC(=O)C(=O)NCCCC(=O)O` here?
Answer: < 25%

Question: And the XI50 (mole fraction) [5]?
Answer: 0.024

Question: Which XI50 (mole fraction) [7] does the source give for `CCCCC/C=C\C/C=C\C/C=C\C/C=C\CCCC(=O)C(F)(F)F` here?
Answer: 0.036

Question: Which results are given for `CCOC(=O)CCCNC(=O)C(=O)CCCCCCCCCCCC(=O)O`?
Answer: inhibition [1]: < 25%; inhibition [3]: < 25%; inhibition (Homo sapiens): < 25%

Question: What does the source list for `CCOC(=O)CCCNC(=O)C(=O)CCCCCCCCCCNS(=O)(=O)c1ccc(C)cc1`?
Answer: inhibition [1]: 59.3%; inhibition [3]: < 25%; inhibition (Homo sapiens): < 25%

Question: `CCCCCCOc1ccc(OCCCC(=O)C(=O)NCCCC(=O)O)cc1` was tested. Which inhibition [1] did it give?
Answer: 63.6%

Question: And the inhibition [3]?
Answer: 81.1%

Question: And the inhibition (Homo sapiens)?
Answer: < 25%

Question: How did the inhibition [1] turn out when `CCCCCCOc1ccc(CCCCC(=O)C(=O)NCCCC(=O)OCC)cc1` was run?
Answer: > 85%

Question: And the XI50 (mole fraction) [2]?
Answer: 0.02

Question: And the inhibition [3]?
Answer: 95.1%

Question: What about the XI50 (mole fraction) [4] of the same compound?
Answer: 0.013

Question: What about the inhibition (Homo sapiens) of the same compound?
Answer: 33.8%

Source: ChEMBL document CHEMBL4431346, “2-Oxoamide inhibitors of cytosolic group IVA phospholipase A2 with reduced lipophilicity” (Bioorg Med Chem, 2016)
